Published values from different studies.
Compare with care: the assays were run in different laboratories.
Target: SRSF protein kinase 3 (SRPK3, Homo sapiens, UniProt Q9UPE1)

| Structure (SMILES) | read-out | action | technique | concentration | quantity | value |
| --- | --- | --- | --- | --- | --- | --- |
| Cc1cnc(NC2CCOCC2)nc1-n1cnc(C(=O)NC(CN)c2cc(F)cc(Cl)c2)c1 (centres unmarked) | enzyme activity | inhibitor | radiometric | 1 µM | remaining activity | 114% |
| Nc1ncnc2occ(-c3ccc(NC(=O)Nc4cc(C(F)(F)F)ccc4F)cc3)c12 | cell-free assay | inhibitor | – | 20 µM | remaining signal | 88% |
| O=C(Nc1ccc(Oc2ccc(F)cc2)cc1)N1CCc2ncccc2[C@H]1c1ccc(F)cc1 | cell-free assay | – | competition with immobilised ligand | 1 µM | remaining binding | 100% |
| CNC(=O)c1cc(Oc2ccc(NC(=O)Nc3ccc(Cl)c(C(F)(F)F)c3)cc2)ccn1 | enzyme activity | inhibitor | – | 0.3 µM | inhibition | -7% |
| Cc1cc(NC(=O)c2cccc3cc(-c4cccc5[nH]nc(N)c45)ccc23)ccc1F | enzyme activity | inhibitor | – | 0.1 µM | activity vs control | 113% |
| Cc1ccc(Nc2nccc(N(C)c3ccc4c(C)n(C)nc4c3)n2)cc1S(N)(=O)=O | enzyme activity | inhibitor | – | 0.3 µM | inhibition | -13% |
| CCCOc1ccc(OC)c(F)c1C(=O)c1ccc(C(=O)N[C@@H]2CNC[C@H]2NC(=O)c2ccc3[nH]ncc3c2)cc1 | enzyme activity | inhibitor | – | 10 µM | remaining activity | 77% |
| CC(=O)Nc1c(C(C)=O)c(=O)n(C)c2nc(-c3ccc(Cl)cc3Cl)c(-c3ccc(Cl)cc3)cc12 | cell-free assay | – | competition with immobilised ligand | 1 µM | remaining binding | 100% |
| CCN(CC)CCNC(=O)c1c(C)[nH]c(/C=C2\C(=O)Nc3ccc(F)cc32)c1C | enzyme activity | inhibitor | – | 10 µM | inhibition | 15% |
| CN(C)C(=O)Cn1cc(-c2nc(C3(c4ccc(-c5cnc(N)nc5)cc4)CC3)no2)cn1 | cell-free assay | – | competition with immobilised ligand | 1 µM | remaining binding | 100% |
| CCN(CC)c1ccc(C2=NNC(=O)CC2C)cc1[N+](=O)[O-] (centres unmarked) | enzyme activity | inhibitor | – | 10 µM | remaining activity | 111% |
| CCC(=O)N[C@@H]1CC[C@H](C(=O)N(C)c2ccc(-c3nc4ccccc4o3)cc2)C1 | cell-free assay | – | competition with immobilised ligand | 1 µM | remaining binding | 100% |
| Cn1c2c(c3ccccc31)C(C#N)C(C)(C)NC2=O (centres unmarked) | thermal stability | – | DSF | 10 µM | ΔTm | 0.2 °C |
| CC1=C(C#N)[C@@H](c2ccc3[nH]nc(C)c3c2)C(C#N)=C(c2ccc(Cl)cc2)N1 | cell-free assay | – | competition with immobilised ligand | 1 µM | remaining binding | 100% |
| COc1cc2ncnc(Nc3ccc(Oc4ccccc4)c(C)c3C)c2cc1OC | enzyme activity | inhibitor | – | 1 µM | inhibition | 5% |
| COc1cc(Cl)c(C(=O)N[C@@H](CN[C@H]2CC[C@@H](N)CC2)Cc2ccc(C#N)cc2)cc1-c1ccc(CN[C@H](C)c2ccc(C)cc2)o1 | enzyme activity | inhibitor | – | 1 µM | remaining activity | 96% |
| Cn1c2c(Cl)c(Cl)ccc2c2cc(N)[nH]c(=O)c21 | thermal stability | – | DSF | 10 µM | ΔTm | 0.3 °C |
| COc1cc(-c2cn(C3CCc4c(F)cccc4N(CC(F)(F)F)C3=O)nn2)ccc1-n1cnc(C)c1 (centres unmarked) | cell-free assay | – | competition with immobilised ligand | 1 µM | remaining binding | 100% |
| CC(C)(C)c1nc(-c2cccc(NS(=O)(=O)c3c(F)cccc3F)c2F)c(-c2ccnc(N)n2)s1 | enzyme activity | inhibitor | radiometric | 1 µM | remaining activity | 105% |
| Cn1c2c(c3ccc(Cl)c(Cl)c31)C(C#N)C1(CCNCC1)NC2=O (racemic) | thermal stability | – | DSF | 10 µM | ΔTm | 1.9 °C |
